According to ChEMBL document CHEMBL1148687, “Identification of a novel 4-aminomethylpiperidine class of M3 muscarinic receptor antagonists and structural insight into their M3 selectivity” (J Med Chem, 2006):

What was measured:
[1] = molecular target: T1, Muscarinic acetylcholine receptor M3 (Homo sapiens, UniProt P20309); assay: Inhibition of [3H]NMS binding to human cloned M3 receptor expressed in CHO cells at 1 uM; format: cell-based
Target sequence in this assay (P20309 whole entry, looked up): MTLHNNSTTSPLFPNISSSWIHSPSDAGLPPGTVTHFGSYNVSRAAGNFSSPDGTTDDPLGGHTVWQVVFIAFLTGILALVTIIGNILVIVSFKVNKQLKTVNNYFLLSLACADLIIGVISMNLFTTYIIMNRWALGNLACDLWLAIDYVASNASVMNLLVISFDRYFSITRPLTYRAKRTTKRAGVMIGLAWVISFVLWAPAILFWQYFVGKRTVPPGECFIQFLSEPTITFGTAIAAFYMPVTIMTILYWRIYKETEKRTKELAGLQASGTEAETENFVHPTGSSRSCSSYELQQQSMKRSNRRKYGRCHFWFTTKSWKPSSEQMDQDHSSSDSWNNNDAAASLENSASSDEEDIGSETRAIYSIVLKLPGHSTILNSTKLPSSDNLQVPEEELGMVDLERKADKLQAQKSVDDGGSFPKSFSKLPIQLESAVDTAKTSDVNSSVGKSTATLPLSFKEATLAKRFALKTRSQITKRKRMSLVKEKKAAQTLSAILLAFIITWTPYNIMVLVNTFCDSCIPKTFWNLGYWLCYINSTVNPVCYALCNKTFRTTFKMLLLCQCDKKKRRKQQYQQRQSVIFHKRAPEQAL

[2] = molecular target: T1, Muscarinic acetylcholine receptor M3; assay: Inhibition of [3H]NMS binding to human cloned M3 receptor expressed in CHO cells; format: cell-based
Outline: (§1)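 Competition against specific [3H]-NMS binding on membranes of CHO cells expressing cloned human receptor subtypes. Assay buffer 50 mM Tris-HCl, 10 mM MgCl2, 1 mM EDTA, pH 7.4, highest final concentration 10 µM.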
Target sequence in this assay (P20309 whole entry): as the sequence (P20309 whole entry, looked up) above

[3] = molecular target: T2, Muscarinic acetylcholine receptor M1 (Homo sapiens, UniProt P11229); assay: Inhibition of [3H]NMS binding to human cloned M1 receptor expressed in CHO cells; format: cell-based; outline: as §1
T2 sequence (P11229 whole entry): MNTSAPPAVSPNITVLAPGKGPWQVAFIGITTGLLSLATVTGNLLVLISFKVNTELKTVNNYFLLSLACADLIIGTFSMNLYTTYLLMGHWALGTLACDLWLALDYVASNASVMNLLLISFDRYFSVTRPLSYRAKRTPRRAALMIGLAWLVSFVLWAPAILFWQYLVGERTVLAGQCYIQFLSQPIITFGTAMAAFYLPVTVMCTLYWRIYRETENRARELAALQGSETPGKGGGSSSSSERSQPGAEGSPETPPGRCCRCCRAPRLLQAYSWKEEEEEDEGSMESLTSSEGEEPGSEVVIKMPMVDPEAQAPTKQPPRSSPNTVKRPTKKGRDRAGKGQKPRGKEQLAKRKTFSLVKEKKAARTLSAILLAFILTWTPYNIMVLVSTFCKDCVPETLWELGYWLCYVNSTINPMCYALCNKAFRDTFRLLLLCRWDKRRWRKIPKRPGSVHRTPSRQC

[4] = molecular target: T3, Muscarinic acetylcholine receptor M5 (Homo sapiens, UniProt P08912); assay: Inhibition of [3H]NMS binding to human cloned M5 receptor expressed in CHO cells; format: cell-based; outline: as §1
T3 sequence (P08912 whole entry): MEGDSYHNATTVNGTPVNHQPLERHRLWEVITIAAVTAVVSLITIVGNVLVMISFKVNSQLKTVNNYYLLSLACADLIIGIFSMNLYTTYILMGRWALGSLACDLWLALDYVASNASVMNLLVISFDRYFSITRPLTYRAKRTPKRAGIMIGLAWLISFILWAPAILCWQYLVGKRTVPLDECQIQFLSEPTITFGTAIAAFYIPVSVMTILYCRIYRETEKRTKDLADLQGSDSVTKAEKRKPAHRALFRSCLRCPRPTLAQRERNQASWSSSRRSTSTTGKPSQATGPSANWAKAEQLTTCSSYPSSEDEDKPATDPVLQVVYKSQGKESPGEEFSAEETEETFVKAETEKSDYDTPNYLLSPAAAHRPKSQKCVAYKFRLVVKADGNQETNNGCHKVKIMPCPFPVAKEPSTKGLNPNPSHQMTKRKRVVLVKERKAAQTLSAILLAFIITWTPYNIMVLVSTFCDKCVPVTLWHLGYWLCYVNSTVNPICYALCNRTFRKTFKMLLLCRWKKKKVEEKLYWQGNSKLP

[5] = molecular target: T4, Muscarinic acetylcholine receptor M4 (Homo sapiens, UniProt P08173); assay: Inhibition of [3H]NMS binding to human cloned M4 receptor expressed in CHO cells; format: cell-based; outline: as §1
T4 sequence (P08173 whole entry): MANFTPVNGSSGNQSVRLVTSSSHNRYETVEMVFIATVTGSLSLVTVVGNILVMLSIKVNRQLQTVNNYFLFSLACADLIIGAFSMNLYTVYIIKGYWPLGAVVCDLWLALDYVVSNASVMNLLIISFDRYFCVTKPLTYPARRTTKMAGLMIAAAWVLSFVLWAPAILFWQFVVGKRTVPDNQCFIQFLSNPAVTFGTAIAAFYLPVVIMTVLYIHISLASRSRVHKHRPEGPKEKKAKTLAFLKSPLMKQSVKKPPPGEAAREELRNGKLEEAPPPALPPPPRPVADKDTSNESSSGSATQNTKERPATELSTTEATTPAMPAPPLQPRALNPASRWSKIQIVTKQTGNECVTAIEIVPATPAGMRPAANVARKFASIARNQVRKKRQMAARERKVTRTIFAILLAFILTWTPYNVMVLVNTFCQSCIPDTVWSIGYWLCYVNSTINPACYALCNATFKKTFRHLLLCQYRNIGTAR

[6] = molecular target: Muscarinic acetylcholine receptor M3 (Rattus norvegicus) (UniProt P08483); assay: (§2) Antagonist activity at M3 receptor assessed as inhibition of carbachol-induced contraction of rat trachea; format: functional
Outline: (§3)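 Contraction of isolated rat trachea evoked by carbachol, antagonist given at several doses. Four experiments per dose, reported as mean ± SEM. Schild regression analysis applied to the data.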

[7] = molecular target: Muscarinic acetylcholine receptor M3 (Rattus norvegicus, UniProt P08483); assay: as §2; format: functional; conditions: read-out: pA2 (converted); outline: as §3
[8] = molecular target: T5, Muscarinic acetylcholine receptor M2 (Rattus norvegicus, UniProt P10980); assay: Antagonist activity at M2 receptor assessed as inhibition of carbachol-induced bradycardia in rat atria; format: functional; conditions: read-out: pA2 (converted)
T5 sequence (P10980 whole entry): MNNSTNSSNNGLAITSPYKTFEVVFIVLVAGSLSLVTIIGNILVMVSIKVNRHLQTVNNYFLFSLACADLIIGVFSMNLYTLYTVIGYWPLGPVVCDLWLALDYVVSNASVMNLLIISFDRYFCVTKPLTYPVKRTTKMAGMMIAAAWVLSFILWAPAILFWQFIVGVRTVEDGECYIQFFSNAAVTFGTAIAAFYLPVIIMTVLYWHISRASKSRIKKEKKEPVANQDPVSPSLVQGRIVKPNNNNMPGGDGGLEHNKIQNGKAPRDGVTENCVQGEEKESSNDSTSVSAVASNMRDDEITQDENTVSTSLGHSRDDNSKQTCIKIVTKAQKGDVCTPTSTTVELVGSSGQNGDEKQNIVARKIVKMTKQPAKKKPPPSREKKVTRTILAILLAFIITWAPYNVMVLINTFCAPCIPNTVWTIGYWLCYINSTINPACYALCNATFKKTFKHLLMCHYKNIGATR
Outline: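 Isolated rat right atria, bradycardia evoked by carbachol, antagonist given at several doses. Four experiments per dose, reported as mean ± SEM. Potency obtained by Schild regression analysis.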

Chain of Muscarinic acetylcholine receptor M3 (Rattus norvegicus) (P08483 whole entry, looked up): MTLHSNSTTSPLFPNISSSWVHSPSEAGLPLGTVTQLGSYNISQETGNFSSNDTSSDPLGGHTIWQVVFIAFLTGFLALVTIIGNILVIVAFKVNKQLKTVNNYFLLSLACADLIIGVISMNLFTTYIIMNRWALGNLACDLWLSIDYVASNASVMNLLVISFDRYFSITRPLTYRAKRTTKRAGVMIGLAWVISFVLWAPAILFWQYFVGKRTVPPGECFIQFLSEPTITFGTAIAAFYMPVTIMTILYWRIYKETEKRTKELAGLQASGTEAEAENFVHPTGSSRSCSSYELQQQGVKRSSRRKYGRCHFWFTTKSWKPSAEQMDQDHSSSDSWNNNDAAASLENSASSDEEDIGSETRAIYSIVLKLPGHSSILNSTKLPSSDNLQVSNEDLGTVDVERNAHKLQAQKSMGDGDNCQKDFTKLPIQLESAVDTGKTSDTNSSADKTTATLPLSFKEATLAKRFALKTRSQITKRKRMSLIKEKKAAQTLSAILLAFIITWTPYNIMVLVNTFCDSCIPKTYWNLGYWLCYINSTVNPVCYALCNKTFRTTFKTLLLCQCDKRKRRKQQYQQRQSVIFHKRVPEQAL
Chain of Muscarinic acetylcholine receptor M3 (Rattus norvegicus, UniProt P08483) (P08483 whole entry): as the sequence (P08483 whole entry, looked up) above

Row | Structure (SMILES) | inhibition [1] | Ki [2] | Ki [3] | Ki [4] | Ki [5] | Activity [6] | Kb [7] | Kb [8]
1 | O=C(NC[C@H]1CCCNC1)[C@H]1CCCN1C(=O)[C@@H]1CCCN1C(=O)CC(c1ccccc1)(c1ccccc1)c1ccccc1 | 74% | 99 nM | > 2500 nM | > 5000 nM | > 1700 nM |  |  | 
2 | O=C(NCC1CCNCC1)[C@H]1CCCN1C(=O)[C@@H]1C[C@@H](O)CN1C(=O)CC(c1ccccc1)(c1ccccc1)c1ccccc1 |  | 4.2 nM | 1800 nM | > 5100 nM | 480 nM |  |  | 
3 | O=C(NC[C@@H]1CCCNC1)[C@H]1CCCN1C(=O)[C@@H]1C[C@@H](O)CN1C(=O)CC(c1ccccc1)(c1ccccc1)c1ccccc1 |  | 3.7 nM | > 2600 nM | > 5100 nM | 290 nM |  |  | 

Molecules with a lower Ki [2], results first:

Row | inhibition [1] | Ki [2] | Ki [3] | Ki [4] | Ki [5] | Activity [6] | Kb [7] | Kb [8] | Structure (SMILES)
4 |  | 0.92 nM | 580 nM | 2800 nM | 92 nM |  |  |  | CCN1CCC(CNC(=O)[C@H]2CCCN2C(=O)[C@@H]2C[C@@H](O)CN2C(=O)CC(c2ccc(F)cc2)(c2ccc(F)cc2)c2ccc(F)cc2)CC1
5 |  | 0.17 nM | 65 nM | 1600 nM | 20 nM |  |  |  | O=C(NCC1CCN(CC2CC2)CC1)[C@H]1CCCN1C(=O)[C@@H]1C[C@@H](O)CN1C(=O)CC(c1ccc(F)cc1)(c1ccc(F)cc1)c1ccc(F)cc1
6 |  | 1.6 nM | 460 nM | 2700 nM | 120 nM |  |  |  | O=C(NC[C@@H]1CCCNC1)[C@H]1CCCN1C(=O)[C@@H]1C[C@@H](O)CN1C(=O)CC(c1ccc(Cl)cc1)(c1ccc(Cl)cc1)c1ccc(Cl)cc1
7 |  | 0.3 nM | 170 nM | 3500 nM | 42 nM | Dose-dependent effect | 0.224 nM | 204 nM | O=C(NCC1CCNCC1)[C@H]1CCCN1C(=O)[C@@H]1C[C@@H](O)CN1C(=O)CC(c1ccc(F)cc1)(c1ccc(F)cc1)c1ccc(F)cc1
